From ChEMBL document CHEMBL1156054, “Allosteric functional switch of neurokinin A-mediated signaling at the neurokinin NK2 receptor: structural exploration” (J Med Chem, 2009)
Active and inactive are the calls of the source. The calls are words filed in the database; no cut-off is given here.

Key:
[1] = target: T1, Substance-K receptor (Rattus norvegicus) (UniProt P16610); assay: Inhibition of NKA-Bo binding to rat NK2 receptor expressed in HEK293 cells at 10 uM by FRET assay relative to neurokinin A; type: cell-based
T1 sequence (whole entry): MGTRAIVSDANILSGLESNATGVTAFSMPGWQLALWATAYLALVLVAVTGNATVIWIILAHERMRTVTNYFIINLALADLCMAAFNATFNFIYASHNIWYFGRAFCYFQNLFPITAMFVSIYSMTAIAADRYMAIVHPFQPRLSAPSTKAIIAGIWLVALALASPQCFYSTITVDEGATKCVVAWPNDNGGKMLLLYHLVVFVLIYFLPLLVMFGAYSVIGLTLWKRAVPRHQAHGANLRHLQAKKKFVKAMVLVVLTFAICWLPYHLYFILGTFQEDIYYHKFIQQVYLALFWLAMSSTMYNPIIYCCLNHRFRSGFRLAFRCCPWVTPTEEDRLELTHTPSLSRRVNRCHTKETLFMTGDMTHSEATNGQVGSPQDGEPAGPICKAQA
In short: (§1)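 HEK293 cells stably expressing EGFP-fused rat NK2 receptor (hygromycin B 500 μg/mL selection) are suspended in Hepes-BSA buffer, pH 7.4, with protease inhibitors. EGFP emission is read at 510 nm with 470 nm excitation. 20 nM NKA-Bo is added at 50 s, compound (10 μM) at 450 s for 150 s, then excess unlabeled NKA at 600 s.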

[2] = target: T1, Substance-K receptor (Rattus norvegicus); assay: Allosteric modulation of rat NK2 receptor expressed in HEK293 cells assessed as formation of active receptor calcium-triggering conformation at 10 uM in presence of 20nM NKA-Bo by FRET assay; type: functional, cell-based; in short: as §1
[3] = target: T1, Substance-K receptor (Rattus norvegicus); assay: Allosteric modulation of rat NK2 receptor expressed in HEK293 cells assessed as formation of active receptor cAMP-producing conformation at 50 uM in presence of 20nM NKA-Bo by FRET assay; type: functional, cell-based
[4] = target: T1, Substance-K receptor (Rattus norvegicus); assay: Allosteric modulation of rat NK2 receptor expressed in HEK293 cells assessed as enhancement of neurokinin A-induced intracellular calcium level at 20 uM by spectrofluorimetry; type: functional, cell-based
[5] = target: T1, Substance-K receptor (Rattus norvegicus); assay: Allosteric modulation of rat NK2 receptor expressed in HEK293 cells assessed as reduction of neurokinin A-induced cAMP production at 10 uM by radioimmunoassay; type: functional, cell-based; set-up: scale not given: the % may be the effect or the level left
In short: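 HEK293 cells expressing NK2 receptor are seeded at 50000 on collagen-coated wells and cultured 3 days (~80% confluency). They are stimulated with increasing NKA concentrations with or without 10 μM compound. The reaction is stopped with ice-cold 0.2 M HCl and cAMP is measured by radioimmunoassay. Values are mean ± SD of six determinations; the change in maximal response amplitude is reported.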

[6] = target: T1, Substance-K receptor (Rattus norvegicus); assay: Allosteric modulation of rat NK2 receptor expressed in HEK293 cells assessed as formation of active receptor cAMP-producing conformation at 10 uM in presence of 20nM NKA-Bo by FRET assay; type: functional, cell-based; in short: as §1
[7] = target: T1, Substance-K receptor (Rattus norvegicus); assay: Allosteric modulation of rat NK2 receptor expressed in HEK293 cells assessed as formation of active receptor calcium-triggering conformation at 50 uM in presence of 20nM NKA-Bo by FRET assay; type: functional, cell-based

Compound	inhibition [1]	Activity [2]	also measured
N#CCN(Cc1ccccc1)Cc1ccc2ccccc2n1	0%	47%	
N#CCN(Cc1ccccc1)Cc1ccc(Cl)cc1	0%	53%	
N#CCN(Cc1ccc(CCc2ccccc2)cc1)Cc1ccc2ccccc2c1	20%	39%	
CCCCCCCCCCCCCCCCOC(=O)CN(Cc1ccccc1)Cc1ccc2ccccc2c1	0%	38%	
N#CCN(Cc1ccc(I)cc1)Cc1ccc2ccccc2c1	0%	47%	
c1ccc(CN(Cc2ccc3ccccc3c2)c2ccccn2)cc1	17%	56%	
N#CCN(Cc1ccc2ccccc2c1)Cc1ccccc1Br	0%	43%	
N#CCN(Cc1ccccc1)Cc1cnc2ccccc2c1	21%	46%	
c1ccc(CN(Cc2ccc3ccccc3c2)c2cccnc2)cc1	0%	59%	
N#CCN(Cc1ccc(Br)cc1)Cc1ccc2ccccc2c1	0%	45%	
N#CCN(Cc1ccccc1)Cc1ccc(C(F)(F)F)cc1	0%	48%	
N#CCN(Cc1ccccc1)Cc1cccc(Cl)c1	0%	45%	
COc1ccc(CN(CC#N)Cc2ccccc2)cc1	0%	49%	
N#CCN(C/C=C/c1ccccc1)Cc1ccccc1	0%	47%	
COc1ccc(CN(CC#N)Cc2ccc3ccccc3c2)cc1	0%	54%	

The next lines start with results.

inhibition [1]	Activity [2]	Compound	also measured
0%	51%	C#CCN(Cc1ccccc1)Cc1ccc2ccccc2c1	
0%	51%	CCOC(=O)CN(Cc1ccccc1)Cc1ccc2ccccc2c1	
0%	42%	O=C(CN(Cc1ccccc1)Cc1ccc2ccccc2c1)OCCN1CCOCC1	
0%	43%	O=C(CN(Cc1ccccc1)Cc1ccc2ccccc2c1)N1CCN(c2ccccc2)CC1	
0%	46%	O=C(CN(Cc1ccccc1)Cc1ccc2ccccc2c1)OCCc1ccccc1	
0%	35%	O=C(O)CN(Cc1ccccc1)Cc1ccc2ccccc2c1	
0%	58%	CN1CCN(C(=O)CN(Cc2ccccc2)Cc2ccc3ccccc3c2)CC1	
0%	54%	CCCCNC(=O)CN(Cc1ccccc1)Cc1ccc2ccccc2c1	
34%	61%	c1ccc(CN(Cc2ccc3ccccc3c2)c2ccncn2)cc1	
0%	50%	N#CCN(Cc1ccccc1)Cc1ccc2ccccc2c1	Activity [3]: 5%; Activity [4]: inactive; Activity [5]: 33%; Activity [6]: 50%; Activity [7]: 95%
0%	68%	N#CCCCN(Cc1ccccc1)Cc1ccc2ccccc2c1	Emax [4]: 120%; Activity [5]: 47%
0%	44%	O=C(CN(Cc1ccccc1)Cc1ccc2ccccc2c1)N1CCCCC1	
0%	44%	O=C(O)CCCCN(Cc1ccccc1)Cc1ccc2ccccc2c1	
0%	52%	CCOC(=O)CCCCN(Cc1ccccc1)Cc1ccc2ccccc2c1	
0%	53%	O=C(CN(Cc1ccccc1)Cc1ccc2ccccc2c1)OCCO	
